# The RNAGym collection of RNA variant scans (doi:10.1126/science.aae0568)
# Fewer inactive variants are shown than the library holds.
# B1: tRNA (parent)
# chain: GUUCCGUUGGCGUAAUGGUAACGCGUCUCCCUCCUAAGGAGAAGACUGCGGGUUCGAGUCCCGUACGGAACG
# Variants of: B1
# Assay: yeast fitness relative to wild type (ratio to wild type); higher = fitter; tRNA-Arg(CCU), competitive growth, 37 C, YPD
# In short: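 Changes in genotype frequencies gave Darwinian fitness relative to wild type. Frequencies were read by 100-nucleotide paired-end sequencing of gene amplicons before and after pooled Saccharomyces cerevisiae strains, carrying tRNA-Arg(CCU) gene variants at the native locus, were competed in YPD at 37°C for 24 hours in six replicates. A genotype was kept only with ≥ 100 starting reads, and estimates < 0.5 were set to 0.5.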
row,Variant,yeast fitness
1,GUUCCGUUGGGGUAAUGGUAACGCGUCACCGUCCUAAAGAGAAGACUGAGGGUUCGAGUCCCGUACGGGACG,0.559
2,GUUCCGUUGGGGUAAUGGUAACGCGUCACCCUCCUAAGGAGAAGACUGCGGGUUCGAGUCCAGUACGGAACG,≤ 0.5
3,GUUCCGUUGGGGUAAUGGUAACGCGUCACCCUCCUAAGGAGAAGACUGCGGGUUCGAGUCCCGUAUGGAUCG,≤ 0.5
4,GUUCCGUUGGGGUAAUGGUAACGCGUCACCCUCCUAAGAAGAAGACUACGGGUUCGAGUCGCGUAGGGAACG,0.561
5,GUUCCGUUGGGGUAAUGGUAACGCGUCACCCUCCUAAGAAGAAGACUACGGGUUCGACUCCCGUACGGAACG,0.543
6,GUUCCGUUGGGGUAAUGGUAACGCGUCACCCUCCUAAGAAGAAGACUACGGGUUCGAGUCCCGUACCGAACG,≤ 0.5
7,GUUCCGUUGGGGUAAUGGUAACGCGUCCCCCUCCUGAGGAGACGACUGCGGGUUCGAGUCCCGUACGGAACG,≤ 0.5
8,GUUCCGUUGGGGUAAUGGUAACGCGUCCCCCUCUUAAGGAGAACACUGCCGGCUCGAGUCCCGUACGGAACG,≤ 0.5
9,GUUCCGUUGGGGUAAUGGUAACGCGUCCCCCUCCUAAGGAGAAGACUGCGGGUUCGAGUCCCGUACCGAACG,≤ 0.5
10,GUUCCGUUGGGGUAAUGGUAACGCGUCGCCCUCCUAGGGAGAAGACUGCGGGUUCGAGUCCCGUACGGAACG,≤ 0.5
11,GUUCCGUUGGGGUAAUGGUAACGCGUCUCCCACCUAAGGAGAAGACUGCGGGUUCGAGUCCCGUACGGAACG,≤ 0.5
12,GUUCCGUUGGGGUAAUGGUAACGCGUCUCCCACCUGAGGAGAAGAUUGCGGGUUCGAGUCCCGUACGGAACG,0.592
13,GUUCCGUUGGGGUAAUGGUAACGCGUCUCCCACCUAAGGAGAAGACUGCGGGUUCGAGUCCCGUACGAAACG,0.746
14,GUUCCGUUGGGGUAAUGGUAACGCGUCUCCCCCCUAAGGUGAAGACUGCGGGUUCGAGUCCCGUACGGAACG,0.662
15,GUUCCGUUGGGGUAAUGGUAACGCGUCUCCCCCCUAAGGAGAAGACUGCGGGUUCGAGUGCCGUACGGAACG,≤ 0.5
16,GUUCCGUUGGGGUAAUGGUAACGCGUCUCCCCCCUAAGGAGAAGACUACGGGUUCGAGUGCCGUACGGAACG,≤ 0.5
17,GUUCCGUUGGGGUAAUGGUAACGCGUCUCCCGCCUAAGGAGAAGGCUGUGGGUUCGAGUCCCGUACGGAUCG,≤ 0.5
18,GUUCCGUUGGGGUAAUGGUAACGCGUCUCCCGCCUAAGGAGAAGACUGCGGGUUCGCGUCCUGUACGGAACG,0.643
19,GUUCCGUUGGGGUAAUGGUAACGCGUCUCCCGCCUAAGGAGAAGACUGCGGGUUCGCGUCCUGUAUGGAACG,0.556

row,Variant,yeast fitness
1,GUUCCGUUGGGGUAAUGGUAACGCGUCUCCCGCCUAAGGAGAAGACUGCGGGUUCGAGUCCCGUACGGCUCG,≤ 0.5
2,GUUCCGUUGGGGUAAUGGUAACGCGUCUCCCGUCUAUGGAGAAGACUGCGGGUUCGAGUCCCGUGCGGAACG,0.627
3,GUUCCGUUGGGGUAAUGGUAACGCGUCUCCCUCCAAAGGAGAAGACUGCGGGUUCGAGUCCCCUACGGAACG,0.602
4,GUUCCGUUGGGGUAAUGGUAACGCGUCUCCCUCCCAAGGAGAAGAUUGCGGGUUCGAGUCUCGUACGGAACG,≤ 0.5
5,GUUCCGUUGGGGUAAUGGUAACGCGUCUCCCUCCUAAGGAGAAGACAGCGGGUUCGAGUCCCGUACGGAACG,0.686
6,GUUCCGUUGGGGUAAUGGUAACGCGUCUCCCUCCUAAGGAGAAGACAGCGGGUUCGAGUCCGGUAGGGAACG,≤ 0.5
7,GUUCCGUUGGGGUAAUGGUAACGCGUCUCCCUCCUAAGGAGAAGACAGCGGGUUCGAGUCCCGUACAGAACG,0.548
8,GUUCCGUUGGGGUAAUGGUAACGCGUCUCCCUCCUAAGGAGAAGACCGCGGGUUCGAGUCCCGUACGGAACG,0.687
9,GUUCCGUUGGGGUAAUGGUAACGCGUCUCCCUCCUAAGGAGAAGACGGCGGGUUCGAGUCCCGUACGGAACG,≤ 0.5
10,GUUCCGUUGGGGUAAUGGUAACGCGUCUCCCUCCUAAGGAGAAGACUGCGGGAUUCAGUCCCGUACGGAACG,≤ 0.5
11,GUUCCGUUGGGGUAAUGGUAACGCGUCUCCCUCCUAAGGAGAAGACUGCGGGCUCGAGUCCCGUACGGAACG,0.584
12,GUUCCGUUGGGGUAAUGGUAACGCGUCUCCCUCCUAAGGAGAAGACUGCGGGUACGAGUCCCGUACGGAACG,≤ 0.5
13,GUUCCGUUGGGGUAAUGGUAACGCGUCUCCCUCCUAAGGAGAAGACUGCGGGUUCGAGACACGUACGGAACG,≤ 0.5
14,GUUCCGUUGGGGUAAUGGUAACGCGUCUCCCUCCUAAGGAGAAGACUGCGGGUUCGAGUCCCGAACGGAACG,0.623
15,GUUCCGUUGGGGUAAUGGUAACGCGUCUCCCUCCUAAGGAGAAGACUGCGGGUUCGAGUCCCGCACGGAACG,0.567
16,GUUCCGUUGGUGUCGUGGUAACGCGACUCCCUCAUAAGGAGAAGAGUGCGGGUUCGAGUCCCGUACGGAACG,0.637
17,GUUCCGUUGGUGUCAUGGUAAUGCGUCUCCCUCCUAAGGAGACGACUGCGGGUUCGAGUCCCGUACGGAACG,≤ 0.5
18,GUUCCGUUGGUGUCAUGGUAACGCGUGUCCUUCCUAAGGAGAAGACUGGGGGUUCGACUCCCGUACGGAACG,≤ 0.5
